Data from ChEMBL document CHEMBL1139437, “Design, synthesis, and preliminary pharmacological evaluation of 4-aminopiperidine derivatives as N-type calcium channel blockers active on pain and neuropathic pain” (J Med Chem, 2004).

Columns and labels:
[1] = test system: Mus musculus; assay: Analgesic activity was evaluated in mouse hotplate test; expressed as licking latency after 30 min of treatment at a dose of 10 ug intracerebroventricularly; assay type: functional
How it was run: (§1)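 Male Swiss albino mice (23-30 g); icv injection of 5 μL (saline or H2O/DMSO 2:1) under brief anaesthesia. Paw-licking latency (s) on hot plate read before injection and every 15 min up to 60 min. Mice with pretest latency below 12 or over 18 s excluded; cutoff 45 s. Statistics against saline- or vehicle-treated controls.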

[2] = species on record: Mus musculus; assay: Percentage analgesic efficacy when compared to morphine; assay type: functional; set-up: concentration or dose not given beside the values
How it was run: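 Male Swiss albino mice, hot-plate test, paw-licking latency; pretest 12–18 s required, cutoff 45 s. Icv injection of 5 μL under brief anaesthesia, in saline or H2O/DMSO 2:1, at maximal soluble dose. Latency read before and every 15 min after dosing. Efficacy = (peak latency − pretest) as % of the same value for morphine 10 μg/mouse icv; non-significant effects scored 0.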

[3] = test system: Mus musculus; assay: Analgesic activity was evaluated in mouse hotplate test; expressed as licking latency after 45 min of treatment at a dose of 10 ug intracerebroventricularly; assay type: functional; how it was run: as §1
[4] = test system: Mus musculus; assay: Analgesic activity was evaluated in mouse hotplate test; expressed as licking latency after 15 min of treatment at a dose of 10 ug intracerebroventricularly; assay type: functional; how it was run: as §1
[5] = test system: Mus musculus; assay: Analgesic activity was evaluated in mouse hotplate test; expressed as licking latency after 30 min of treatment at a dose of 20 ug intracerebroventricularly; assay type: functional; how it was run: as §1
[6] = test system: Mus musculus; assay: Analgesic activity was evaluated in mouse hotplate test; expressed as licking latency after 45 min of treatment at a dose of 20 ug intracerebroventricularly; assay type: functional; how it was run: as §1
[7] = test system: Mus musculus; assay: Analgesic activity was evaluated in mouse hotplate test; expressed as licking latency after 15 min of treatment at a dose of 20 ug intracerebroventricularly; assay type: functional; how it was run: as §1
[8] = test system: Mus musculus; assay: Analgesic activity was evaluated in mouse hotplate test; expressed as licking latency after 15 min of treatment at a dose of 50 ug intracerebroventricularly; assay type: functional; how it was run: as §1
[9] = test system: Mus musculus; assay: Analgesic activity was evaluated in mouse hotplate test; expressed as licking latency after 30 min of treatment at a dose of 50 ug intracerebroventricularly; assay type: functional; how it was run: as §1
[10] = test system: Mus musculus; assay: Analgesic activity was evaluated in mouse hotplate test; expressed as licking latency after 45 min of treatment at a dose of 50 ug intracerebroventricularly; assay type: functional; how it was run: as §1
[11] = test system: Rattus norvegicus; assay: Antihyperalgesic activity was evaluated in rat (dx) paw pressure test after 30 min at a dose of 50 ug intracerebroventricularly
[12] = test system: Rattus norvegicus; assay: Antihyperalgesic activity was evaluated in rat (dx) paw pressure test after 45 min at a dose of 50 ug intracerebroventricularly
[13] = test system: Rattus norvegicus; assay: Antihyperalgesic activity was evaluated in rat (dx) paw pressure test after 60 min at a dose of 50 ug intracerebroventricularly
[14] = test system: Rattus norvegicus; assay: Antihyperalgesic activity was evaluated in rat (sn) paw pressure test after 30 min at a dose of 50 ug intracerebroventricularly
[15] = test system: Rattus norvegicus; assay: Antihyperalgesic activity was evaluated in rat (sn) paw pressure test after 45 min at a dose of 50 ug intracerebroventricularly
[16] = test system: Rattus norvegicus; assay: Antihyperalgesic activity was evaluated in rat (sn) paw pressure test after 60 min at a dose of 50 ug intracerebroventricularly
[17] = target: Voltage-dependent N-type calcium channel subunit alpha-1B (Rattus norvegicus) (UniProt Q02294); assay: In vitro antagonism of N-type calcium channels expressed in PC12 cells was determined as the increase in intracellular calcium influx
[18] = target: Voltage-dependent N-type calcium channel subunit alpha-1B (Rattus norvegicus) (UniProt Q02294); assay: In vitro antagonism of N-type calcium channels expressed in PC12 cells was determined as the increase in intracellular calcium influx in the presence of 10 uM nifedipine
[19] = test system: Mus musculus; assay: Analgesic activity was evaluated in mouse hotplate test; expressed as licking latency after 15 min of treatment at a dose of 30 ug intracerebroventricularly; assay type: functional; how it was run: as §1
[20] = test system: Mus musculus; assay: Analgesic activity was evaluated in mouse hotplate test; expressed as licking latency after 30 min of treatment at a dose of 30 ug intracerebroventricularly; assay type: functional; how it was run: as §1
[21] = test system: Mus musculus; assay: Analgesic activity was evaluated in mouse hotplate test; expressed as licking latency after 45 min of treatment at a dose of 30 ug intracerebroventricularly; assay type: functional; how it was run: as §1
[22] = test system: Rattus norvegicus; assay: Antihyperalgesic activity was evaluated in rat (sn) paw pressure test after 30 min at a dose of 30 ug intracerebroventricularly
[23] = test system: Rattus norvegicus; assay: Antihyperalgesic activity was evaluated in rat (dx) paw pressure test after 30 min at a dose of 30 ug intracerebroventricularly
[24] = test system: Rattus norvegicus; assay: Antihyperalgesic activity was evaluated in rat (dx) paw pressure test after 45 min at a dose of 30 ug intracerebroventricularly
[25] = test system: Rattus norvegicus; assay: Antihyperalgesic activity was evaluated in rat (dx) paw pressure test after 60 min at a dose of 30 ug intracerebroventricularly
[26] = test system: Rattus norvegicus; assay: Antihyperalgesic activity was evaluated in rat (sn) paw pressure test after 45 min at a dose of 30 ug intracerebroventricularly
[27] = test system: Rattus norvegicus; assay: Antihyperalgesic activity was evaluated in rat (sn) paw pressure test after 60 min at a dose of 30 ug intracerebroventricularly
[28] = test system: Mus musculus; assay: Analgesic activity was evaluated in mouse hotplate test; expressed as licking latency after 30 min of treatment at a dose of 15 ug intracerebroventricularly; assay type: functional; how it was run: as §1
[29] = test system: Mus musculus; assay: Analgesic activity was evaluated in mouse hotplate test; expressed as licking latency after 45 min of treatment at a dose of 15 ug intracerebroventricularly; assay type: functional; how it was run: as §1
[30] = test system: Mus musculus; assay: Analgesic activity was evaluated in mouse hotplate test; expressed as licking latency after 15 min of treatment at a dose of 15 ug intracerebroventricularly; assay type: functional; how it was run: as §1
[31] = test system: Mus musculus; assay: Analgesic activity was evaluated in mouse hotplate test; expressed as licking latency after 30 min of treatment at a dose of 25 ug intracerebroventricularly; assay type: functional; how it was run: as §1
[32] = test system: Mus musculus; assay: Analgesic activity was evaluated in mouse hotplate test; expressed as licking latency after 15 min of treatment at a dose of 25 ug intracerebroventricularly; assay type: functional; how it was run: as §1
[33] = test system: Mus musculus; assay: Analgesic activity was evaluated in mouse hotplate test; expressed as licking latency after 45 min of treatment at a dose of 25 ug intracerebroventricularly; assay type: functional; how it was run: as §1

Sequence of Voltage-dependent N-type calcium channel subunit alpha-1B (Rattus norvegicus) (Q02294 whole entry, looked up): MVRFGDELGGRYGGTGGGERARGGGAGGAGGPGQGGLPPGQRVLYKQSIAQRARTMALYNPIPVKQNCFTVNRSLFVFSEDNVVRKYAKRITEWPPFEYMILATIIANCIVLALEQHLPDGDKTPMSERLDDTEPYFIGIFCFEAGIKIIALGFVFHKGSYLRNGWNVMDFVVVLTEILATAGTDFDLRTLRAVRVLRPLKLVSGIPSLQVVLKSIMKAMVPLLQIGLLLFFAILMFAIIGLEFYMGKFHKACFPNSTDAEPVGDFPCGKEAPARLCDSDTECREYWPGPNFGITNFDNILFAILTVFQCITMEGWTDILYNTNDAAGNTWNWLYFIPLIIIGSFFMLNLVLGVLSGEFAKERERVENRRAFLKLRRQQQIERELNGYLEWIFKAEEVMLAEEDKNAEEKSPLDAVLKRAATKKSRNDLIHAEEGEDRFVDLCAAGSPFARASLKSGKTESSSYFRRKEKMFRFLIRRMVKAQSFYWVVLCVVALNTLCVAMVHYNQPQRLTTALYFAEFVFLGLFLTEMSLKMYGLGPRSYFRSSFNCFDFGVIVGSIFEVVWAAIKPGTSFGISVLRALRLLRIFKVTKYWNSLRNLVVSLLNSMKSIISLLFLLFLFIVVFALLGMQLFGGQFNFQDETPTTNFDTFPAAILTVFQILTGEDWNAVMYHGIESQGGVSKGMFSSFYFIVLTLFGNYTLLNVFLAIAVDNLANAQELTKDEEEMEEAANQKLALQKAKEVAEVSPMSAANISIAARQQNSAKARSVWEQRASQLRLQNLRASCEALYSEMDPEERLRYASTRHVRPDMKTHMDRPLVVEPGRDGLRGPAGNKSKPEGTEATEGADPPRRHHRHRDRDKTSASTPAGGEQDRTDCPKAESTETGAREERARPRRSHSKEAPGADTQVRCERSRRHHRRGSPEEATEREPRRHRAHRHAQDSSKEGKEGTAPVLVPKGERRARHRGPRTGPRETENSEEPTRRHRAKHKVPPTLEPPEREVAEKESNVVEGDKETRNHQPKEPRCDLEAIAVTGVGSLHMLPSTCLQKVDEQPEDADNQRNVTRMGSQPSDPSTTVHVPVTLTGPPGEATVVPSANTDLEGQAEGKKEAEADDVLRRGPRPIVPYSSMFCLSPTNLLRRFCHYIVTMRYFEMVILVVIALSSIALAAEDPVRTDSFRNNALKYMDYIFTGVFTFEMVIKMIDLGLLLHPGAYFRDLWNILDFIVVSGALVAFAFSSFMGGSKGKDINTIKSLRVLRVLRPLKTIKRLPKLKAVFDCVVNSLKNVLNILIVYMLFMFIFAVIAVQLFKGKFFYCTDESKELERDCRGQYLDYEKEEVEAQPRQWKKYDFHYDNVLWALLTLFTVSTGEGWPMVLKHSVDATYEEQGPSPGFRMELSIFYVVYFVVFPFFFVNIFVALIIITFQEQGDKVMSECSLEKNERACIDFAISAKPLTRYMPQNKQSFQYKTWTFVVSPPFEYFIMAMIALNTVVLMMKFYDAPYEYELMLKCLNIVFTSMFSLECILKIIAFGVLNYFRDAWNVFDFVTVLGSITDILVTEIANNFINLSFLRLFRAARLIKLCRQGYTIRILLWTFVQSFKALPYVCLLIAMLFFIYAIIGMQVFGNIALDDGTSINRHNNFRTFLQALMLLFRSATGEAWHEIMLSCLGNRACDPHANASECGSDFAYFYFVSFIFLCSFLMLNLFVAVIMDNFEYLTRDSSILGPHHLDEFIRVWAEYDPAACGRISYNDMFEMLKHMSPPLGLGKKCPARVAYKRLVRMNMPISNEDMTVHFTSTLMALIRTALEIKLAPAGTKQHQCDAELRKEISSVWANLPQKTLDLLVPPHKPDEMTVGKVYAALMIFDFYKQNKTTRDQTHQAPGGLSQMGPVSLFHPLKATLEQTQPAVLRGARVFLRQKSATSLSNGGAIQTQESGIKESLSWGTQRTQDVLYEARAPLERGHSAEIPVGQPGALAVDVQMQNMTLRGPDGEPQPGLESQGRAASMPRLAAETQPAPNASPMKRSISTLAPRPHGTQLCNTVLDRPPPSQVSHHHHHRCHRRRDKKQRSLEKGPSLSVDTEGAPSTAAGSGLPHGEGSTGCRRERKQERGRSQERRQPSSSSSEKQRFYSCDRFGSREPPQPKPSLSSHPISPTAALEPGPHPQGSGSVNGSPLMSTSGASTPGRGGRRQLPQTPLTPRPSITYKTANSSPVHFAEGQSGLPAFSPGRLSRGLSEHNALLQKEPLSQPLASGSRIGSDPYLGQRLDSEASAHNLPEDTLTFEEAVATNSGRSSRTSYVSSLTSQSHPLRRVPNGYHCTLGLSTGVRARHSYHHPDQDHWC

COc1ccc(CCNC2CCN(C(=O)CCC(C#N)(c3ccc(OC)c(OC)c3)C(C)C)CC2)cc1OC.O=C(O)C(=O)O (stereo not drawn)
Latency [1]: 18.8 s | Efficacy [2]: 0% | Latency [3]: 17.3 s | Latency [4]: 16.5 s

O=C(CCC(c1ccc(F)cc1)c1ccc(F)cc1)NC1CCNCC1.O=C(O)C(=O)O
Latency [5]: 16.7 s | Efficacy [2]: 64% | Latency [6]: 17.1 s | Latency [7]: 21.8 s

COc1ccc(C(C#N)(CCCN2CCC(NCCOc3ccccc3)CC2)C(C)C)cc1OC.O=C(O)C(=O)O (stereo not drawn)
Efficacy [2]: 61% | Latency [8]: 22.3 s | Latency [9]: 20.8 s | Latency [10]: 18.9 s | Activity [11]: 61.7 g | Activity [12]: 58.3 g | Activity [13]: 54.8 g | Activity [14]: 59.5 g | Activity [15]: 64.7 g | Activity [16]: 60.6 g | IC50 [17]: 700 nM | IC50 [18]: 400 nM

COc1ccc(CCNC2CCN(CCCC(C#N)(c3ccccc3)C(C)C)CC2)cc1OC.O=C(O)C(=O)O (stereo not drawn)
Latency [1]: 18.1 s | Efficacy [2]: 0% | Latency [3]: 17.5 s | Latency [4]: 16.6 s

COc1ccc(C(C#N)(CCC(=O)N2CCC(NCCOc3ccccc3)CC2)C(C)C)cc1OC.O=C(O)C(=O)O (stereo not drawn)
Latency [1]: 18.5 s | Efficacy [2]: 0% | Latency [3]: 13.8 s | Latency [4]: 15.7 s

COc1ccc(CCNC2CCN(CCCC(C#N)(c3ccc(OC)c(OC)c3)C(C)C)CC2)cc1OC.O=C(O)C(=O)O (stereo not drawn)
Latency [1]: 18.3 s | Efficacy [2]: 0% | Latency [3]: 17.6 s | Latency [4]: 17.2 s

COc1ccc(CCNC2CCN(CCCC(c3ccc(F)cc3)c3ccc(F)cc3)CC2)cc1OC.Cl
Latency [1]: 16.3 s | Efficacy [2]: 51% | Latency [3]: 16.6 s | Latency [4]: 21.5 s

COc1ccc(CCNC2CCN(Cc3ccccc3)CC2)cc1OC.Cl
Efficacy [2]: 0% | Latency [8]: 15.5 s | Latency [9]: 16.7 s | Latency [10]: 15.3 s

COc1ccc(C(C#N)(CCCNC2CCN(CCOc3ccccc3)CC2)C(C)C)cc1OC.Cl (stereo not drawn)
Latency [19]: 22.6 s | Latency [20]: 16.5 s | Efficacy [2]: 59% | Latency [21]: 15.2 s | Activity [22]: 57.3 g | Activity [23]: 33.4 g | Activity [24]: 38.6 g | Activity [25]: 40.5 g | Activity [26]: 55.6 g | Activity [27]: 59.4 g | IC50 [17]: 3800 nM | IC50 [18]: 3100 nM

CCCCNC1CCN(CCCC(C#N)(c2ccc(OC)c(OC)c2)C(C)C)CC1.Cl (stereo not drawn)
Latency [19]: 23.1 s | Latency [20]: 21.3 s | Efficacy [2]: 59% | Latency [21]: 18.7 s | Activity [22]: 59.1 g | Activity [23]: 47.3 g | Activity [24]: 43.5 g | Activity [25]: 38.6 g | Activity [26]: 57.3 g | Activity [27]: 59.2 g

CCCCNC1CCN(C(=O)CCC(C#N)(c2ccc(OC)c(OC)c2)C(C)C)CC1.Cl (stereo not drawn)
Latency [19]: 18.7 s | Latency [20]: 17.4 s | Efficacy [2]: 0% | Latency [21]: 17 s | Activity [22]: 65 g | Activity [23]: 28.4 g | Activity [24]: 26.7 g | Activity [25]: 32 g | Activity [26]: 56.9 g | Activity [27]: 59.3 g

COc1ccc(CCN2CCC(NCCCC(C#N)(c3ccc(OC)c(OC)c3)C(C)C)CC2)cc1OC.Cl (stereo not drawn)
Latency [28]: 18.3 s | Efficacy [2]: 0% | Latency [29]: 15.4 s | Latency [30]: 17.7 s

COc1ccc(C(C#N)(CCCNC2CCN(C/C=C/c3ccccc3)CC2)C(C)C)cc1OC.Cl (stereo not drawn)
Latency [5]: 20.2 s | Efficacy [2]: 69% | Latency [6]: 16.2 s | Latency [7]: 24.3 s

CCCCN1CCC(NCCCC(C#N)(c2ccc(OC)c(OC)c2)C(C)C)CC1.Cl (stereo not drawn)
Latency [31]: 21.6 s | Efficacy [2]: 47% | Latency [32]: 20.5 s | Latency [33]: 19 s

Cl.O=C(CCC(c1ccc(F)cc1)c1ccc(F)cc1)NC1CCN(CCO)CC1
Latency [28]: 16.8 s | Efficacy [2]: 0% | Latency [29]: 17.3 s | Latency [30]: 16.9 s
